Legend:
Acinetobacter baumannii [1] = assay: Potentiation of erythromycin antibacterial activity against Acinetobacter baumannii AB5075 assessed as erythromycin MIC at 2.5 uM incubated for 16 hrs by broth microdilution method; assay type: functional
Acinetobacter baumannii [2] = assay: Potentiation of Clarithromycin antibacterial activity against Acinetobacter baumannii AB5075 assessed as clarithromycin MIC at 7.5 uM incubated for 16 hrs by broth microdilution method; assay type: functional
Klebsiella pneumoniae [3] = assay: Antibacterial activity against Klebsiella pneumoniae ATCC BAA-2146 assessed as inhibition of bacterial growth incubated for 16 hrs by broth microdilution method; assay type: functional
How it was run: (§1)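 Standalone MIC by broth microdilution. 6 h day cultures in cation-adjusted Mueller-Hinton broth (CAMHB) diluted to 5×10^5 CFU/mL. Compound added from 10 mM DMSO stock to 200 μM (highest concentration), then twofold serial dilution. Incubated stationary at 37 °C for 16 h.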

Acinetobacter baumannii [4] = assay: Potentiation of Clarithromycin antibacterial activity against Acinetobacter baumannii AB5075 assessed as clarithromycin MIC at 1.5 uM incubated for 16 hrs by broth microdilution method; assay type: functional
How it was run: (§2)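 Checkerboard-style potentiation by broth microdilution. 6 h day cultures in CAMHB diluted to 5×10^5 CFU/mL. Adjuvant added from 10 mM DMSO stock at fixed concentration throughout. […] Controls: antibiotic alone, adjuvant alone, media only. Incubated stationary at 37 °C for 16 h. MIC is lowest concentration with no visible growth; fold reduction taken against the antibiotic-alone lane.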

Acinetobacter baumannii [5] = assay: Potentiation of erythromycin antibacterial activity against Acinetobacter baumannii AB5075 assessed as erythromycin MIC at 30 uM incubated for 16 hrs by broth microdilution method; assay type: functional
Escherichia coli [6] = assay: Potentiation of Clarithromycin antibacterial activity against Escherichia coli ATCC 25922 assessed as clarithromycin MIC at 3.75 uM incubated for 16 hrs by broth microdilution method; assay type: functional
Acinetobacter baumannii [7] = assay: Potentiation of Azithromycin antibacterial activity against Acinetobacter baumannii AB5075 assessed as azithromycin MIC at 30 uM incubated for 16 hrs by broth microdilution method; assay type: functional
[8] = Metabolic stability in human liver microsomes assessed as parent compound remaining in presence of NADPH measured at 1 hr by UV-UPLC analysis; assay type: ADME, Microsome
Acinetobacter baumannii [9] = assay: Potentiation of erythromycin antibacterial activity against Acinetobacter baumannii AB5075 assessed as erythromycin MIC at 10 uM incubated for 16 hrs by broth microdilution method; assay type: functional
Escherichia coli [10] = assay: Potentiation of Clarithromycin antibacterial activity against Escherichia coli ATCC 25922 assessed as clarithromycin MIC at 2.5 uM incubated for 16 hrs by broth microdilution method; assay type: functional; how it was run: as §2
Acinetobacter baumannii [11] = assay: Potentiation of Clarithromycin antibacterial activity against Acinetobacter baumannii AB3560 assessed as clarithromycin MIC at 10 uM incubated for 16 hrs by broth microdilution method; assay type: functional
Acinetobacter baumannii [12] = assay: Potentiation of Clarithromycin antibacterial activity against Acinetobacter baumannii AB5075 assessed as fold reduction in clarithromycin MIC at 7.5 uM incubated for 16 hrs by broth microdilution method; assay type: functional; how it was run: as §2
[13] = Antiproliferative against human HepG2 cells assessed as reduction in cell viability incubated for 24 hrs by XTT assay; assay type: toxicity, cell-based
Acinetobacter baumannii [14] = assay: Potentiation of rifampicin antibacterial activity against Acinetobacter baumannii AB5075 assessed as fold reduction in rifampicin MIC at 10 uM incubated for 16 hrs by broth microdilution method; assay type: functional
Escherichia coli [15] = assay: Antibacterial activity against Escherichia coli ATCC 25922 assessed as inhibition of bacterial growth incubated for 16 hrs by broth microdilution method; assay type: functional; how it was run: as §1
Acinetobacter baumannii [16] = assay: Potentiation of Clarithromycin antibacterial activity against Acinetobacter baumannii AB3785 assessed as clarithromycin MIC at 10 uM incubated for 16 hrs by broth microdilution method; assay type: functional
Acinetobacter baumannii [17] = assay: Potentiation of Clarithromycin antibacterial activity against Acinetobacter baumannii AB967 assessed as clarithromycin MIC at 10 uM incubated for 16 hrs by broth microdilution method; assay type: functional
Klebsiella pneumoniae [18] = assay: Potentiation of Clarithromycin antibacterial activity against Klebsiella pneumoniae ATCC BAA-2146 assessed as clarithromycin MIC at 10 uM incubated for 16 hrs by broth microdilution method; assay type: functional
Acinetobacter baumannii [19] = assay: Potentiation of rifampicin antibacterial activity against Acinetobacter baumannii AB5075 assessed as rifampicin MIC at 5 uM incubated for 16 hrs by broth microdilution method; assay type: functional
How it was run: (§3)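 A. baumannii AB5075 6 h day cultures in CAMHB subcultured to 5×10^5 CFU/mL; adjuvant added from 10 mM DMSO stock at fixed concentration, then rifampicin (DMSO) twofold serially diluted in adjuvant-containing broth. Antibiotic-alone and adjuvant-alone control lanes.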

Acinetobacter baumannii [20] = assay: Potentiation of Clarithromycin antibacterial activity against Acinetobacter baumannii AB5674 assessed as clarithromycin MIC at 10 uM incubated for 16 hrs by broth microdilution method; assay type: functional
Acinetobacter baumannii [21] = assay: Potentiation of rifampicin antibacterial activity against Acinetobacter baumannii AB5075 assessed as rifampicin MIC at 7.5 uM incubated for 16 hrs by broth microdilution method; assay type: functional; how it was run: as §3
Acinetobacter baumannii [22] = assay: Potentiation of rifampicin antibacterial activity against Acinetobacter baumannii AB5075 assessed as rifampicin MIC at 10 uM incubated for 16 hrs by broth microdilution method; assay type: functional
[23] = Stability of compound in human plasma assessed as parent compound remaining measured at 4 hrs; assay type: ADME, cell-free
How it was run: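 Compound at 20 μM final in human plasma (from 10 mM DMSO stock), 37 °C; aliquots at 0, 30, 60, 120, 240 min quenched in internal standard in 1:1 ACN/MeOH, centrifuged, supernatant analysed by UPLC-MRM. Peak-area ratio to internal standard expressed as % parent remaining relative to 0 min; half-life calculated.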

Acinetobacter baumannii [24] = assay: Potentiation of Azithromycin antibacterial activity against Acinetobacter baumannii AB5075 assessed as azithromycin MIC at 7.5 uM incubated for 16 hrs by broth microdilution method; assay type: functional
Acinetobacter baumannii [25] = assay: Potentiation of erythromycin antibacterial activity against Acinetobacter baumannii AB5075 assessed as erythromycin MIC at 20 uM incubated for 16 hrs by broth microdilution method; assay type: functional
Acinetobacter baumannii [26] = assay: Potentiation of rifampicin antibacterial activity against Acinetobacter baumannii AB5075 assessed as rifampicin MIC at 20 uM incubated for 16 hrs by broth microdilution method; assay type: functional
Escherichia coli [27] = assay: Potentiation of Clarithromycin antibacterial activity against Escherichia coli ATCC 25922 assessed as clarithromycin MIC at 3 uM incubated for 16 hrs by broth microdilution method; assay type: functional
Acinetobacter baumannii [28] = assay: Potentiation of Azithromycin antibacterial activity against Acinetobacter baumannii AB5075 assessed as azithromycin MIC at 10 uM incubated for 16 hrs by broth microdilution method; assay type: functional
Acinetobacter baumannii [29] = assay: Potentiation of Azithromycin antibacterial activity against Acinetobacter baumannii AB5075 assessed as azithromycin MIC at 2.5 uM incubated for 16 hrs by broth microdilution method; assay type: functional
Acinetobacter baumannii [30] = assay: Potentiation of Azithromycin antibacterial activity against Acinetobacter baumannii AB5075 assessed as azithromycin MIC at 20 uM incubated for 16 hrs by broth microdilution method; assay type: functional
Acinetobacter baumannii [31] = assay: Potentiation of Clarithromycin antibacterial activity against Acinetobacter baumannii AB5075 assessed as clarithromycin MIC at 5 uM incubated for 16 hrs by broth microdilution method; assay type: functional

Cl.Cl.Nc1nc(-c2ccc(NC(=O)Nc3cccc(-c4c[nH]c(N)n4)c3F)cc2F)c[nH]1
MIC (Acinetobacter baumannii [1]): 32 µg/mL | MIC (Acinetobacter baumannii [2]): ≤ 0.062 µg/mL | MIC (Klebsiella pneumoniae [3]): > 200 µM | MIC (Acinetobacter baumannii [4]): 2 µg/mL | MIC (Acinetobacter baumannii [5]): ≤ 0.062 µg/mL | MIC (Escherichia coli [6]): 0.125 µg/mL | MIC (Acinetobacter baumannii [7]): ≤ 0.062 µg/mL | Stability [8]: 87% | MIC (Acinetobacter baumannii [9]): ≤ 0.062 µg/mL | MIC (Escherichia coli [10]): 32 µg/mL | MIC (Acinetobacter baumannii [11]): ≤ 0.062 µg/mL | fold change (FC) (Acinetobacter baumannii [12]): >=512 | IC50 at 24 h [13]: 208 µg/mL | fold change (FC) (Acinetobacter baumannii [14]): 32 | MIC (Escherichia coli [15]): 12.5 µM | MIC (Acinetobacter baumannii [16]): ≤ 0.062 µg/mL | MIC (Acinetobacter baumannii [17]): ≤ 0.062 µg/mL | MIC (Klebsiella pneumoniae [18]): 2 µg/mL | MIC (Acinetobacter baumannii [19]): 0.125 µg/mL | MIC (Acinetobacter baumannii [20]): ≤ 0.062 µg/mL | MIC (Acinetobacter baumannii [21]): 0.015 µg/mL | MIC (Acinetobacter baumannii [22]): 7 ng/mL | Stability [23]: 76% | MIC (Acinetobacter baumannii [24]): 0.5 µg/mL | MIC (Acinetobacter baumannii [25]): ≤ 0.062 µg/mL | MIC (Acinetobacter baumannii [26]): 1 ng/mL | MIC (Escherichia coli [27]): 4 µg/mL | MIC (Acinetobacter baumannii [28]): 0.125 µg/mL | MIC (Acinetobacter baumannii [29]): 32 µg/mL | MIC (Acinetobacter baumannii [30]): ≤ 0.062 µg/mL | MIC (Acinetobacter baumannii [31]): ≤ 0.062 µg/mL

— ChEMBL document CHEMBL5360562 (Eur J Med Chem, 2023)
